From ChEMBL document CHEMBL3045447, “Isolation and structural elucidation of eight new related analogues of the mycotoxin (-)-botryodiplodin from Penicillium coalescens” (2007)

Columns and labels:
Assay type in all cases: functional
Oncopeltus fasciatus = test: Insecticidal activity against Oncopeltus fasciatus fourth-instar larvae assessed as insect mortality measured after 72 hr post compound application
Procedure, shortened: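 Treated nymphs confined in a 9 cm Petri dish with food and water ad libitum. Acetone-only controls run in parallel. Acute toxicity scored as dead insects after 72 h, in triplicate. LD50 (µg/nymph) from linear regression of probit mortality on log dose.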

Staphylococcus aureus = test: Antibacterial activity against Staphylococcus aureus CECT 86 at 0.2 mg/disk after 24 hr by paper disk agar diffusion assay
Procedure, shortened: (§1)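 Paper disk–agar diffusion, triplicate. Each bacterium grown 24 h in Nutrient Broth at 28 °C or 37 °C, per organism. 1 mL suspension inoculated into a plate, then 15 mL Plate Count Agar added. Five loaded disks placed after solidification. Plates incubated 24 h dark at 28 or 37 °C. Halo measured. Solvent-only disks as negative control; tetracycline chlorhydrate as positive control.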

Bacillus cereus = test: Antibacterial activity against Bacillus cereus CECT 148 at 0.2 mg/disk after 24 hr by paper disk agar diffusion assay; procedure, shortened: as §1
Escherichia coli = test: Antibacterial activity against Escherichia coli CECT 405 at 0.2 mg/disk after 24 hr by paper disk agar diffusion assay; procedure, shortened: as §1
Enterococcus faecalis = test: Antibacterial activity against Enterococcus faecalis CECT 481 at 0.2 mg/disk after 24 hr by paper disk agar diffusion assay; procedure, shortened: as §1
[1] = system: Pectobacterium carotovorum; test: Antibacterial activity against Pectobacterium carotovorum CECT 225 at 0.2 mg/disk […] by paper disk-agar diffusion assay
[2] = system: Phytophthora citrophthora; test: Antifungal activity against Phytophthora citrophthora CECT 2353 at 1.5 ug/disk after 72 hr by paper disk agar diffusion assay; conditions: CECT 2353, 72 h, read-out: IZ
Procedure, shortened: (§2)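 Paper disk–agar diffusion, triplicate. Fungus grown on PDA 7 days at 28 °C. Conidia suspended at ca. 10^6/mL in 0.05% Tween 80. 1 mL seeded into 15 mL PDA. After solidification, four 0.5 cm paper disks loaded with test product. Inhibition zone (mm) read at 72 h. Solvent-only disks as negative control; benomyl disks, dose set per species, as positive control.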

Trichoderma viride = test: Antifungal activity against Hypocrea rufa CECT 2423 at 1 ug/disk after 72 hr by paper disk agar diffusion assay; conditions: CECT 2423, 72 h, read-out: IZ; procedure, shortened: as §2
Verticillium dahliae [3] = test: Antifungal activity against Verticillium dahliae CCM 269 at 0.25 ug/disk after 72 hr by paper disk-agar diffusion assay; conditions: CCM 269, 72 h, read-out: IZ; procedure, shortened: as §2
[4] = system: Colletotrichum gloeosporioides; test: Antifungal activity against Colletotrichum gloeosporioides CECT 2859 at 0.5 ug/disk after 72 hr by paper disk-agar diffusion assay; conditions: CECT 2859, 72 h, read-out: IZ; procedure, shortened: as §2
Aspergillus parasiticus = test: Antifungal activity against Aspergillus parasiticus CECT 2681 at 1 ug/disk after 72 hr by paper disk agar diffusion assay; conditions: CECT 2681, 72 h, read-out: IZ; procedure, shortened: as §2
[5] = system: Fusarium oxysporum f. sp. niveum; test: Antifungal activity against Fusarium oxysporum f. sp. niveum CCM 259 at 5 ug/disk after 72 hr by paper disk-agar diffusion assay; conditions: CCM 259, 72 h, read-out: IZ; procedure, shortened: as §2
Penicillium italicum = test: Antifungal activity against Penicillium italicum CECT 2294 at 0.2 ug/disk after 72 hr by paper disk-agar diffusion assay; conditions: CECT 2294, 72 h, read-out: IZ; procedure, shortened: as §2
Trichothecium roseum = test: Antifungal activity against Trichothecium roseum CECT 2410 at 5 ug/disk after 72 hr by paper disk agar diffusion assay; conditions: CECT 2410, 72 h, read-out: IZ; procedure, shortened: as §2
Fusarium culmorum = test: Antifungal activity against Fusarium culmorum CECT 2148 at 10 ug/disk after 72 hr by paper disk agar diffusion assay; conditions: CECT 2148, 72 h, read-out: IZ; procedure, shortened: as §2
[6] = system: Fusarium oxysporum f. sp. gladioli; test: Antifungal activity against Fusarium oxysporum f. sp. gladioli CCM 233 at 10 ug/disk after 72 hr by paper disk agar diffusion assay; conditions: CCM 233, 72 h, read-out: IZ; procedure, shortened: as §2
[7] = system: Phytophthora citrophthora; test: Antifungal activity against Phytophthora citrophthora CECT 2353 at 0.2 mg/disk after 72 hr by paper disk agar diffusion assay; procedure, shortened: as §2
Ceratitis capitata = test: Insecticidal activity against Ceratitis capitata 2 to 3 days old adult male flies assessed as insect mortality measured after 10 days post compound application
Procedure, shortened: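 Topical dose in 1 µL acetone applied by micropipet to the ventral abdomen of ice-anaesthetised 2–3-day-old adults, five males plus five females per group. Controls got acetone alone. Flies kept in a netted box with diet and water ad libitum. Mortality scored every 24 h for 10 days, in triplicate. LD50 from probit of mortality vs log dose.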

Verticillium dahliae [8] = test: Antifungal activity against Verticillium dahliae CCM 269 at 0.2 mg/disk after 72 hr by paper disk-agar diffusion assay; procedure, shortened: as §2

## C=C(C(C)=O)[C@@H](C)CO[C@@H]1OC[C@@H](C(C)=O)[C@H]1C [(-)-2-EPI-BOTRYODIPLODINENONE]
Oncopeltus fasciatus
  LD50: >15 µg

## CN(C)[C@@H]1C(O)=C(C(N)=O)C(=O)[C@@]2(O)C(O)=C3C(=O)c4c(O)cccc4[C@@](C)(O)[C@H]3C[C@@H]12.Cl [TETRACYCLINE HYDROCHLORIDE]
Staphylococcus aureus
  inhibition zone (IZ): 16.67 mm
Bacillus cereus
  inhibition zone (IZ): 18.33 mm
Escherichia coli
  inhibition zone (IZ): 24 mm
Enterococcus faecalis
  inhibition zone (IZ): 31.67 mm
[1]
  inhibition zone (IZ): 34.67 mm

## CC(=O)O[C@@H]1OC[C@@H](C(C)=O)[C@H]1C (relative stereo) [Botryodiplodin acetate]
Oncopeltus fasciatus
  LD50: 12.19 µg

## CCCCNC(=O)n1c(NC(=O)OC)nc2ccccc21 [BENOMYL]
[2]
  zone of inhibition at 1.5 µg/disc: 17.1 mm
Trichoderma viride
  zone of inhibition at 1 µg/disc: 12.3 mm
Verticillium dahliae [3]
  zone of inhibition at 0.25 µg/disc: 14.3 mm
[4]
  zone of inhibition at 0.5 µg/disc: 26.7 mm
Aspergillus parasiticus
  zone of inhibition at 1 µg/disc: 8.33 mm
[5]
  zone of inhibition at 5 µg/disc: 17.3 mm
Penicillium italicum
  zone of inhibition at 0.2 µg/disc: 16.7 mm
Trichothecium roseum
  zone of inhibition at 5 µg/disc: 29.7 mm
Fusarium culmorum
  zone of inhibition at 10 µg/disc: 19 mm
[6]
  zone of inhibition at 10 µg/disc: 9.33 mm

## CC(=O)[C@@H]1CO[C@@H](O[C@@H]2OC[C@@H](C(C)=O)[C@H]2C)[C@@H]1C [(-)-BOTRYODIPLODIN DIMER]
Oncopeltus fasciatus
  LD50: >15 µg

## CC(=O)[C@@H]1COC(O)[C@@H]1C (single isomer, unassigned; (-)) [(-)-BOTRYODIPLODIN]
Staphylococcus aureus
  inhibition zone (IZ): 13.53 mm
[7]
  inhibition zone (IZ): 8.21 mm
Oncopeltus fasciatus
  LD50: 5.55 µg
Ceratitis capitata
  LD50: 12.9 µg
Verticillium dahliae [8]
  inhibition zone (IZ): 17.31 mm
